Assays:
[1] = tested on: 2008 (ovarian) cancer cells; assay: MTT cytotoxicity, 2008 cells, 72 h; type: cell-based, human; conditions: read-out: IC50 2008, 72 h incubation
Summary of the method: (§1)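 Cells kept in log phase at 37 °C, 5% CO2, 10% FCS, 2 mM L-glutamine; RPMI-1640 for HCT-15, PSN-1, NTERA-2, 2008 and C13*; DMEM for MDA-MB-231 and HEK293; F-12 HAM's for CHO. C13* selected from 2008 with low-dose cisplatin. 72 h exposure, 0.5% final DMSO. IC50 at 570 nm vs untreated by 4-PL. RF = C13*/2008 IC50; panel average of IC50s.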

[2] = tested on: NTERA-2 cancer cell spheroids; assay: 3D spheroids APH assay, NTERA-2; type: cell-based, human; conditions: read-out: IC50 3D spheroids NTERA-2, 72 h incubation
Summary of the method: (§2)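 2.5 × 10^3 2008 or NTERA-2 cells per well grown as spheroids in phenol red-free F-12 HAM's with 10% FCS and 20% methyl cellulose stock. Treated 72 h; DMSO stocks, 0.5% final DMSO; cisplatin from 0.9% NaCl. Viability by modified acid phosphatase assay. IC50 from 405 nm absorbance vs untreated, 4-PL fit.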

[3] = tested on: 2008 cancer cell spheroids; assay: 3D spheroids APH assay, 2008; type: cell-based, human; conditions: read-out: IC50 3D spheroids 2008, 72 h incubation
Summary of the method: as §2

[4] = tested on: NTERA-2 (embryonal) cancer cells; assay: MTT cytotoxicity, NTERA-2 cells, 72 h; type: cell-based, human; conditions: read-out: IC50 NTERA-2, 72 h incubation
Summary of the method: as §1

[5] = tested on: human embryonic kidney (HEK-293) cells; assay: MTT cytotoxicity, non-tumor HEK-293 cells; type: cell-based; conditions: read-out: IC50 HEK-293, 72 h incubation
Summary of the method: as §1

[6] = tested on: MDA-MB-231 (breast) cancer cells; assay: MTT cytotoxicity, MDA-MB-231 cells, 72 h; type: cell-based, human; conditions: read-out: IC50 MDA-MB-231, 72 h incubation
Summary of the method: as §1

[7] = tested on: HCT-15 (colorectal) cancer cells; assay: MTT cytotoxicity, HCT-15 cells, 72 h; type: cell-based, human; conditions: read-out: IC50 HCT-15, 72 h incubation
Summary of the method: as §1

[8] = tested on: PSN-1 (pancreatic) cancer cells; assay: MTT cytotoxicity, PSN-1 cells, 72 h; type: cell-based, human; conditions: read-out: IC50 PSN-1, 72 h incubation
Summary of the method: as §1

[9] = tested on: Chinese hamster ovary (CHO) cells; assay: MTT cytotoxicity, non-tumor CHO cells; type: cell-based; conditions: read-out: IC50 CHO, 72 h incubation
Summary of the method: as §1

[10] = tested on: C13* cancer cells (ovarian, resistant to cisplatin); assay: MTT cytotoxicity, cisplatin-resistant C13* cells, 72 h; type: cell-based, human
Summary of the method: as §1

Structure (SMILES): N.N.[Cl][Pt][Cl] [Cisplatin, cisplatin]
- IC50 [1]: 2 ± 1 µM
- IC50 [2]: 50 ± 5 µM
- IC50 [3]: 13.9 ± 0.8 µM
- IC50 [4]: 15 ± 3 µM
- IC50 [5]: 14 ± 3 µM
- IC50 [6]: 22 ± 4 µM
- IC50 [7]: 14 ± 2 µM
- IC50 [8]: 12 ± 3 µM
- IC50 [9]: 29 ± 3 µM
- resistance factor (RF) ([10]; in brackets, ratio IC50 resistant C13* / sensitive 2008 cells): 11.7
- IC50 ([10]; read-out: IC50 C13*, 72 h incubation, MTT, cisplatin-resistant cells): 25 ± 2 µM

Reference: publication PMC11956031 (RSC Medicinal Chemistry, 2025)
